Calls of active or inactive are those of the source. The rule behind the calls is not given here.
Assays:
[1] = test system: DU-145; assay: Antiproliferative activity against human DU145 cells by MTT assay; assay type: functional, cell-based
[2] = test system: MDA-MB-231; assay: Antiproliferative activity against human MDA-MB-231 cells by MTT assay; assay type: functional, cell-based
[3] = test system: MCF7; assay: Antiproliferative activity against human MCF7 cells by MTT assay; assay type: functional, cell-based
[4] = test system: LN-229; assay: Antiproliferative activity against human LN229 cells by MTT assay; assay type: functional, cell-based
[5] = test system: HCT-116; assay: Antiproliferative activity against human HCT116 cells by MTT assay; assay type: functional, cell-based
[6] = test system: HT-29; assay: Antiproliferative activity against human HT-29 cells by MTT assay; assay type: functional, cell-based
[7] = test system: LoVo; assay: Antiproliferative activity against human LoVo cells by MTT assay; assay type: functional, cell-based
[8] = test system: HCT-15; assay: Antiproliferative activity against human HCT15 cells by MTT assay; assay type: functional, cell-based
[9] = test system: HEK293; assay: Antiproliferative activity against human HEK293 cells by MTT assay; assay type: cell-based
[10] = test system: PC-3; assay: Antiproliferative activity against human PC3 cells by MTT assay; assay type: functional, cell-based
[11] = test system: A2780; assay: Antiproliferative activity against human A2780 cells by MTT assay; assay type: functional, cell-based
[12] = test system: HCT-116; assay: Induction of apoptosis in human HCT116 cells assessed as apoptotic cells at 30 uM after 24 hrs by Alexa Fluor 488 Annexin V/MitoTracker red staining-based flow cytometric analysis (reference value: 7.48%); assay type: functional
[13] = test system: HCT-116; assay: Cell cycle arrest in human HCT116 cells assessed as sub G1 phase accumulation after 24 hrs by propidium iodide staining-based flow cytometric analysis; assay type: functional
[14] = test system: HCT-116; assay: Induction of apoptosis in human HCT116 cells assessed as viable cells at 30 uM after 24 hrs by Alexa Fluor 488 Annexin V/MitoTracker red staining-based flow cytometric analysis (reference value: 92.5%); assay type: functional; settings: HCT-116, 24 h, read-out: Activity
[15] = test system: HCT-116; assay: Induction of apoptosis in human HCT116 cells assessed as viable cells at 20 uM after 24 hrs by Alexa Fluor 488 Annexin V/MitoTracker red staining-based flow cytometric analysis (reference value: 92.5%); assay type: functional; settings: HCT-116, 24 h, read-out: Activity
[16] = test system: HCT-116; assay: Induction of apoptosis in human HCT116 cells assessed as viable cells at 10 uM after 24 hrs by Alexa Fluor 488 Annexin V/MitoTracker red staining-based flow cytometric analysis (reference value: 92.5%); assay type: functional; settings: HCT-116, 24 h, read-out: Activity
[17] = test system: HCT-116; assay: Cell cycle arrest in human HCT116 cells assessed as G2 phase accumulation at 20 uM after 24 hrs by propidium iodide staining-based flow cytometric analysis (reference value: 7.56%); assay type: functional
[18] = test system: HCT-116; assay: Inhibition of colony formation in human HCT116 cells assessed as decrease in reduction in mean colony formation rate at 5 to 20 uM; assay type: functional, cell-based
Summary of the method: (§1)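 HCT116 colony formation assay with 5, 10 or 20 μM, or vehicle. Colony number, density and size recorded. Three independent repeats.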

[19] = test system: HCT-15; assay: Cytotoxicity against human HCT15 cells at 1 to 30 uM incubated for 72 hrs by inverted microscopy
[20] = test system: HCT-116; assay: Induction of apoptosis in human HCT116 cells assessed as viable cells at 5 uM after 24 hrs by Alexa Fluor 488 Annexin V/MitoTracker red staining-based flow cytometric analysis (reference value: 92.5%); assay type: functional; settings: HCT-116, 24 h, read-out: Activity
[21] = test system: HCT-116; assay: Induction of apoptosis in human HCT116 cells assessed as nuclear fragmentation at 5 to 10 uM after 24 hrs by DAPI staining-based fluorescent microscopic analysis; assay type: functional, cell-based
Summary of the method: (§2)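 HCT116 cells given 5 or 10 μM, or vehicle, for 24 or 48 h. Cells fixed and stained with DAPI. Condensed and fragmented nuclei assessed by fluorescence microscopy at 40X.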

[22] = test system: HCT-116; assay: Cell cycle arrest in human HCT116 cells assessed as G2 phase accumulation at 10 uM after 24 hrs by propidium iodide staining-based flow cytometric analysis (reference value: 7.56%); assay type: functional
[23] = test system: HCT-116; assay: Cell cycle arrest in human HCT116 cells assessed as S phase accumulation at 20 uM after 24 hrs by propidium iodide staining-based flow cytometric analysis (reference value: 9.18%); assay type: functional
[24] = test system: HCT-116; assay: Induction of apoptosis in human HCT116 cells after 24 hrs by Alexa Fluor 488 Annexin V/MitoTracker red staining-based flow cytometric analysis; assay type: functional, cell-based
[25] = test system: HCT-116; assay: Cell cycle arrest in human HCT116 cells assessed as G2 phase accumulation at 5 uM after 24 hrs by propidium iodide staining-based flow cytometric analysis (reference value: 7.56%); assay type: functional
[26] = test system: HCT-116; assay: Cell cycle arrest in human HCT116 cells assessed as S phase accumulation at 10 uM after 24 hrs by propidium iodide staining-based flow cytometric analysis (reference value: 9.18%); assay type: functional
[27] = test system: HCT-116; assay: Cell cycle arrest in human HCT116 cells assessed as G1 phase accumulation at 5 uM after 24 hrs by propidium iodide staining-based flow cytometric analysis (reference value: 78.7%); assay type: functional
[28] = test system: HEK293; assay: Cytotoxicity against human HEK293 cells at 1 to 30 uM incubated for 72 hrs by inverted microscopy; settings: hek293, 72 h
[29] = test system: HCT-116; assay: Inhibition of colony formation in human HCT116 cells assessed as decrease in colony size at 5 to 20 uM; assay type: functional, cell-based; summary of the method: as §1
[30] = test system: LoVo; assay: Cytotoxicity against human LoVo cells at 1 to 30 uM incubated for 72 hrs by inverted microscopy
[31] = test system: HCT-116; assay: Cell cycle arrest in human HCT116 cells assessed as G1 phase accumulation at 20 uM after 24 hrs by propidium iodide staining-based flow cytometric analysis (reference value: 78.7%); assay type: functional
[32] = test system: HCT-116; assay: Induction of apoptosis in human HCT116 cells assessed as apoptotic cells at 10 uM after 24 hrs by Alexa Fluor 488 Annexin V/MitoTracker red staining-based flow cytometric analysis (reference value: 7.48%); assay type: functional
[33] = test system: HCT-116; assay: Cytotoxicity against human HCT116 cells assessed as cell confluence at 10 to 30 uM up to 72 hrs (reference value: 60%); assay type: functional
[34] = test system: HCT-116; assay: Cell cycle arrest in human HCT116 cells assessed as subG1 phase accumulation at 10 uM after 24 hrs by propidium iodide staining-based flow cytometric analysis (reference value: 3.81%); assay type: functional
[35] = test system: HCT-116; assay: Induction of apoptosis in human HCT116 cells assessed as apoptotic cells at 20 uM after 24 hrs by Alexa Fluor 488 Annexin V/MitoTracker red staining-based flow cytometric analysis (reference value: 7.48%); assay type: functional
[36] = test system: HCT-116; assay: Induction of apoptosis in human HCT116 cells assessed as apoptotic cells at 5 uM after 24 hrs by Alexa Fluor 488 Annexin V/MitoTracker red staining-based flow cytometric analysis (reference value: 7.48%); assay type: functional
[37] = test system: HCT-116; assay: Induction of apoptosis in human HCT116 cells assessed as chromatin condensation at 5 to 10 uM after 48 hrs by DAPI staining-based fluorescent microscopic analysis; assay type: functional, cell-based; summary of the method: as §2
[38] = test system: HCT-116; assay: Cell cycle arrest in human HCT116 cells assessed as subG1 phase accumulation at 20 uM after 24 hrs by propidium iodide staining-based flow cytometric analysis (reference value: 3.81%); assay type: functional
[39] = test system: HCT-116; assay: Cell cycle arrest in human HCT116 cells assessed as S phase accumulation at 5 uM after 24 hrs by propidium iodide staining-based flow cytometric analysis (reference value: 9.18%); assay type: functional
[40] = test system: HCT-116; assay: Cytotoxicity against human HCT116 cells at 1 to 30 uM incubated for 72 hrs by inverted microscopy
[41] = test system: HCT-116; assay: Cytotoxicity against human HCT116 cells assessed as reduction in cell confluence at 10 to 30 uM after 20 hrs; assay type: functional, cell-based
[42] = test system: HCT-116; assay: Cell cycle arrest in human HCT116 cells assessed as G1 phase accumulation at 10 uM after 24 hrs by propidium iodide staining-based flow cytometric analysis (reference value: 78.7%); assay type: functional
[43] = test system: HCT-116; assay: Cell cycle arrest in human HCT116 cells assessed as subG1 phase accumulation at 5 uM after 24 hrs by propidium iodide staining-based flow cytometric analysis (reference value: 3.81%); assay type: functional
[44] = test system: HCT-116; assay: Induction of apoptosis in human HCT116 cells assessed as nuclear condensation at 5 to 10 uM after 24 hrs by DAPI staining-based fluorescent microscopic analysis; assay type: functional, cell-based; summary of the method: as §2

Compound: COc1ccc2nc3[nH]nc(N)c3cc2c1
- IC50 [1]: 76.5 µM
- IC50 [2]: 62.3 µM
- IC50 [3]: 49.5 µM
- IC50 [4]: 93.7 µM
- IC50 [5]: 57 µM
- IC50 [6]: 85.2 µM
- IC50 [7]: 55.6 µM
- IC50 [8]: 69.3 µM
- IC50 [9]: > 100 µM
- IC50 [10]: > 100 µM
- IC50 [11]: 35.8 µM

Compound: Nc1n[nH]c2nc3c(ccc4ccccc43)cc12
- IC50 [1]: > 100 µM
- IC50 [2]: > 100 µM
- IC50 [3]: 73.6 µM
- IC50 [4]: 54.3 µM
- IC50 [5]: 76.1 µM
- IC50 [6]: 98.7 µM
- IC50 [7]: 80.6 µM
- IC50 [8]: 68.6 µM
- IC50 [9]: > 100 µM
- IC50 [10]: 59.7 µM
- IC50 [11]: 13.5 µM

Compound: Cc1cc2cc3c(N)[nH]nc3nc2cc1C
- IC50 [1]: > 100 µM
- IC50 [2]: > 100 µM
- IC50 [3]: 78.8 µM
- IC50 [4]: 38.9 µM
- IC50 [5]: > 100 µM
- IC50 [6]: > 100 µM
- IC50 [7]: > 100 µM
- IC50 [8]: > 100 µM
- IC50 [9]: > 100 µM
- IC50 [10]: > 100 µM
- IC50 [11]: > 100 µM

Compound: COc1cc2cc3c(N)n[nH]c3nc2cc1OC
- IC50 [1]: 73.4 µM
- IC50 [2]: 77.9 µM
- IC50 [3]: 72.1 µM
- IC50 [4]: 26 µM
- IC50 [5]: 40.8 µM
- IC50 [6]: 19.4 µM
- IC50 [7]: 33.4 µM
- IC50 [8]: 12.8 µM
- IC50 [9]: 81.1 µM
- IC50 [10]: 65.2 µM
- IC50 [11]: 19.6 µM

Compound: Nc1n[nH]c2nc3cc(Cl)ccc3cc12
- IC50 [1]: > 100 µM
- IC50 [2]: 89.9 µM
- IC50 [3]: > 100 µM
- IC50 [4]: 58.6 µM
- IC50 [5]: 56.6 µM
- IC50 [6]: 42.3 µM
- IC50 [7]: 77.5 µM
- IC50 [8]: 44.8 µM
- IC50 [9]: 36.6 µM
- IC50 [10]: > 100 µM
- IC50 [11]: 59.9 µM

Compound: Cc1ccc2[nH]c3nnc(N)c-3cc2c1
- IC50 [1]: > 100 µM
- IC50 [2]: > 100 µM
- IC50 [3]: > 100 µM
- IC50 [4]: 61.2 µM
- IC50 [5]: > 100 µM
- IC50 [6]: 32.9 µM
- IC50 [7]: 89.6 µM
- IC50 [8]: > 100 µM
- IC50 [9]: > 100 µM
- IC50 [10]: > 100 µM
- IC50 [11]: 98.3 µM

Compound: COc1ccc2cc3c(N)n[nH]c3nc2c1
- Activity [12]: 53.3%
- Activity [13]: Dose-dependent effect
- viability at 30 µM [14]: 46.7%
- viability at 20 µM [15]: 66%
- viability at 10 µM [16]: 68.1%
- Activity [17]: 0.6%
- inhibition [18]: Active
- Activity [19]: Active
- IC50 [1]: 53.4 µM
- viability at 5 µM [20]: 77%
- Activity [21]: Active
- IC50 [2]: 50.6 µM
- Activity [22]: 5.3%
- Activity [23]: 7.99%
- Activity [24]: Dose-dependent effect
- Activity [25]: 1.37%
- Activity [26]: 15.1%
- Activity [27]: 59.3%
- Activity [28]: Non-Toxic
- inhibition [29]: Active
- Activity [30]: Active
- IC50 [3]: 59.2 µM
- Activity [31]: 33.5%
- Activity [32]: 31.8%
- Activity [33]: <=20%
- IC50 [4]: 7.8 µM
- Activity [34]: 32%
- IC50 [5]: 2.3 µM
- Activity [35]: 34%
- Activity [36]: 22.9%
- Activity [37]: Active
- Activity [38]: 55.9%
- IC50 [6]: 3.9 µM
- Activity [39]: 14.5%
- Activity [40]: Active
- Activity [41]: Active
- Activity [42]: 45.9%
- IC50 [7]: 10.2 µM
- Activity [43]: 22.4%
- IC50 [8]: 9.6 µM
- Activity [44]: Active
- IC50 [9]: 45.8 µM
- IC50 [10]: 87.1 µM
- IC50 [11]: 56.6 µM

Compound: Nc1[nH]nc2nc3ccccc3cc12
- IC50 [1]: > 100 µM
- IC50 [2]: > 100 µM
- IC50 [3]: 81.5 µM
- IC50 [4]: 7.8 µM
- IC50 [5]: 67.7 µM
- IC50 [6]: 95.7 µM
- IC50 [7]: 88.6 µM
- IC50 [8]: 58.6 µM
- IC50 [9]: > 100 µM
- IC50 [10]: > 100 µM
- IC50 [11]: 83.9 µM

Source: ChEMBL document CHEMBL4118229, “lH-Pyrazolo[3,4-b]quinolin-3-amine derivatives inhibit growth of colon cancer cells via apoptosis and sub G1 cell cycle arrest” (Bioorg Med Chem Lett, 2018)
